# Laboratory results as given in ChEMBL document CHEMBL5058577, “EUbOPEN Chemogenomics Library 2 (Multiplex)” (2022).
# Tested on: Fibroblast
# Test: Multiplex assay against human fibroblast
# Format: toxicity, cell-based
# Summary of the method: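 Four dyes were applied at seeding to live cells: Hoechst33342, BioTracker Green Microtubule Cytoskeleton Dye, MitoTracker Red and Annexin V Alexa Fluor 680. Imaging after compound addition used a CQ1 microscope at 37°C and 5% CO2. CellPathfinder machine-learning gating then sorted cells into Hoechst high-intensity objects or normal cells, normal cells into healthy, pyknosed or fragmented nuclei, and pyknosed cells into mitotic or apoptotic, with tubulin, mitochondrial-mass and membrane-permeability phenotypes given as per cents of healthy-nucleus cells.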
# [1] = 12 h, 1 µM, compound concentration 1 uM, replicate 1
# [2] = 12 h, 1 µM, compound concentration 1 uM, replicate 2
# [3] = 12 h, 10 µM, compound concentration 10 uM, replicate 1
# [4] = 12 h, 10 µM, compound concentration 10 uM, replicate 2
# [5] = 24 h, 1 µM, compound concentration 1 uM, replicate 1
# [6] = 24 h, 1 µM, compound concentration 1 uM, replicate 2
# [7] = 24 h, 10 µM, compound concentration 10 uM, replicate 1
# [8] = 24 h, 10 µM, compound concentration 10 uM, replicate 2
# [9] = 48 h, 1 µM, compound concentration 1 uM, replicate 1
# [10] = 48 h, 1 µM, compound concentration 1 uM, replicate 2
# [11] = 48 h, 10 µM, compound concentration 10 uM, replicate 1
# [12] = 48 h, 10 µM, compound concentration 10 uM, replicate 2
smiles,measurement,setting,value
CC(/C=C1\SC(=S)N(CCCC(=O)Nc2ccc(C(=O)O)c(O)c2)C1=O)=C\c1ccccc1,Population Apoptotic (%),[1],50%
same,Population Fragmented Nuclei (%),[1],14%
same,Population Healthy Nuclei (%),[1],71%
same,Population Hoechst High Intensity Objects (%),[1],2%
same,Population Membrane Permeable-Phenotype (%),[1],0%
same,Population Mitochondria Different-Phenotype (%),[1],2%
same,Population Mitotic Cells (%),[1],50%
same,Population Normal (%),[1],97%
same,Population Pyknosed Nuclei (%),[1],13%
same,Population Tubulin-Different-Phenotype (%),[1],28%
same,Total Cell Count,[1],206
same,Population Apoptotic (%),[2],33%
same,Population Fragmented Nuclei (%),[2],19%
same,Population Healthy Nuclei (%),[2],60%
same,Population Hoechst High Intensity Objects (%),[2],3%
same,Population Membrane Permeable-Phenotype (%),[2],13%
same,Population Mitochondria Different-Phenotype (%),[2],9%
same,Population Mitotic Cells (%),[2],66%
same,Population Normal (%),[2],96%
same,Population Pyknosed Nuclei (%),[2],19%
same,Population Tubulin-Different-Phenotype (%),[2],54%
same,Total Cell Count,[2],157
same,Population Apoptotic (%),[3],56%
same,Population Fragmented Nuclei (%),[3],15%
same,Population Healthy Nuclei (%),[3],70%
same,Population Hoechst High Intensity Objects (%),[3],2%
same,Population Membrane Permeable-Phenotype (%),[3],0%
same,Population Mitochondria Different-Phenotype (%),[3],5%
same,Population Mitotic Cells (%),[3],43%
same,Population Normal (%),[3],97%
same,Population Pyknosed Nuclei (%),[3],13%
same,Population Tubulin-Different-Phenotype (%),[3],44%
same,Total Cell Count,[3],123
same,Population Apoptotic (%),[4],40%
same,Population Fragmented Nuclei (%),[4],19%
same,Population Healthy Nuclei (%),[4],48%
same,Population Hoechst High Intensity Objects (%),[4],4%
same,Population Membrane Permeable-Phenotype (%),[4],8%
same,Population Mitotic Cells (%),[4],59%
same,Population Normal (%),[4],95%
same,Population Pyknosed Nuclei (%),[4],31%
same,Population Tubulin-Different-Phenotype (%),[4],54%
same,Total Cell Count,[4],122
same,Population Apoptotic (%),[5],54%
same,Population Fragmented Nuclei (%),[5],17%
same,Population Healthy Nuclei (%),[5],72%
same,Population Hoechst High Intensity Objects (%),[5],1%
same,Population Membrane Permeable-Phenotype (%),[5],2%
same,Population Mitochondria Different-Phenotype (%),[5],4%
same,Population Mitotic Cells (%),[5],45%
same,Population Normal (%),[5],98%
same,Population Pyknosed Nuclei (%),[5],10%
same,Population Tubulin-Different-Phenotype (%),[5],25%
same,Total Cell Count,[5],208
same,Population Apoptotic (%),[6],33%
same,Population Healthy Nuclei (%),[6],63%
same,Population Hoechst High Intensity Objects (%),[6],2%
same,Population Membrane Permeable-Phenotype (%),[6],5%
same,Population Mitochondria Different-Phenotype (%),[6],12%
same,Population Mitotic Cells (%),[6],66%
same,Population Normal (%),[6],97%
same,Population Pyknosed Nuclei (%),[6],19%
same,Population Tubulin-Different-Phenotype (%),[6],44%
same,Total Cell Count,[6],144
same,Population Apoptotic (%),[7],66%
same,Population Fragmented Nuclei (%),[7],11%
same,Population Healthy Nuclei (%),[7],81%
same,Population Hoechst High Intensity Objects (%),[7],0%
same,Population Membrane Permeable-Phenotype (%),[7],0%
same,Population Mitochondria Different-Phenotype (%),[7],4%
same,Population Mitotic Cells (%),[7],33%
same,Population Normal (%),[7],99%
same,Population Pyknosed Nuclei (%),[7],7%
same,Population Tubulin-Different-Phenotype (%),[7],25%
same,Total Cell Count,[7],119
same,Population Apoptotic (%),[8],53%
same,Population Fragmented Nuclei (%),[8],20%
same,Population Healthy Nuclei (%),[8],53%
same,Population Hoechst High Intensity Objects (%),[8],4%
same,Population Membrane Permeable-Phenotype (%),[8],11%
same,Population Mitotic Cells (%),[8],46%
same,Population Normal (%),[8],95%
same,Population Pyknosed Nuclei (%),[8],26%
same,Population Tubulin-Different-Phenotype (%),[8],70%
same,Total Cell Count,[8],120
same,Population Apoptotic (%),[9],78%
same,Population Fragmented Nuclei (%),[9],24%
same,Population Healthy Nuclei (%),[9],66%
same,Population Hoechst High Intensity Objects (%),[9],3%
same,Population Membrane Permeable-Phenotype (%),[9],1%
same,Population Mitochondria Different-Phenotype (%),[9],2%
same,Population Mitotic Cells (%),[9],21%
same,Population Normal (%),[9],96%
same,Population Pyknosed Nuclei (%),[9],9%
same,Population Tubulin-Different-Phenotype (%),[9],31%
same,Total Cell Count,[9],216
same,Population Apoptotic (%),[10],45%
same,Population Fragmented Nuclei (%),[10],29%
same,Population Healthy Nuclei (%),[10],56%
same,Population Hoechst High Intensity Objects (%),[10],1%
same,Population Membrane Permeable-Phenotype (%),[10],7%
same,Population Mitochondria Different-Phenotype (%),[10],6%
same,Population Mitotic Cells (%),[10],54%
same,Population Normal (%),[10],98%
same,Population Pyknosed Nuclei (%),[10],14%
same,Population Tubulin-Different-Phenotype (%),[10],44%
same,Total Cell Count,[10],159
same,Population Apoptotic (%),[11],46%
same,Population Fragmented Nuclei (%),[11],18%
same,Population Healthy Nuclei (%),[11],69%
same,Population Hoechst High Intensity Objects (%),[11],0%
same,Population Membrane Permeable-Phenotype (%),[11],0%
same,Population Mitochondria Different-Phenotype (%),[11],1%
same,Population Mitotic Cells (%),[11],53%
same,Population Normal (%),[11],100%
same,Population Pyknosed Nuclei (%),[11],12%
same,Population Tubulin-Different-Phenotype (%),[11],33%
same,Total Cell Count,[11],124
same,Population Apoptotic (%),[12],59%
same,Population Fragmented Nuclei (%),[12],34%
same,Population Healthy Nuclei (%),[12],46%
same,Population Hoechst High Intensity Objects (%),[12],3%
same,Population Membrane Permeable-Phenotype (%),[12],5%
same,Population Mitochondria Different-Phenotype (%),[12],5%
same,Population Mitotic Cells (%),[12],40%
same,Population Normal (%),[12],96%
same,Population Pyknosed Nuclei (%),[12],19%
same,Population Tubulin-Different-Phenotype (%),[12],58%
same,Total Cell Count,[12],118
